Tests used:
[1] = target: Monoamine transporters; serotonin & dopamine (Rattus norvegicus) (UniProt P31652+P23977); experiment: Selectivity for serotonin and dopamine transporters; assay type: protein assay
[2] = target: Sodium-dependent serotonin transporter (Rattus norvegicus, UniProt P31652); experiment: Binding affinity at serotonin transporter from rat brain striatal membrane by [3H]citalopram displacement.; assay type: tissue-based
Method in brief: (§1)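 Rat striatal P2 membranes: tissue homogenised in 0.32 M sucrose, pellet polytronned in ice-cold 35 mM sodium phosphate, pH 7.4. Incubation 2 h on ice, final sodium phosphate 30 mM, final DMSO 0.5%. Five inhibitor concentrations set after range-finding. Mean ± SEM of 3–5 (DAT, [3H]CFT) or 2–3 (SERT, [3H]citalopram) independent experiments, each in triplicate.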

[3] = target: Sodium-dependent dopamine transporter (Rattus norvegicus, UniProt P23977); experiment: Binding affinity at dopamine transporter from rat striatal membrane tissue by [3H]CFT displacement.; assay type: tissue-based, Striatum; method in brief: as §1
Sequence of Sodium-dependent dopamine transporter (P23977 whole entry): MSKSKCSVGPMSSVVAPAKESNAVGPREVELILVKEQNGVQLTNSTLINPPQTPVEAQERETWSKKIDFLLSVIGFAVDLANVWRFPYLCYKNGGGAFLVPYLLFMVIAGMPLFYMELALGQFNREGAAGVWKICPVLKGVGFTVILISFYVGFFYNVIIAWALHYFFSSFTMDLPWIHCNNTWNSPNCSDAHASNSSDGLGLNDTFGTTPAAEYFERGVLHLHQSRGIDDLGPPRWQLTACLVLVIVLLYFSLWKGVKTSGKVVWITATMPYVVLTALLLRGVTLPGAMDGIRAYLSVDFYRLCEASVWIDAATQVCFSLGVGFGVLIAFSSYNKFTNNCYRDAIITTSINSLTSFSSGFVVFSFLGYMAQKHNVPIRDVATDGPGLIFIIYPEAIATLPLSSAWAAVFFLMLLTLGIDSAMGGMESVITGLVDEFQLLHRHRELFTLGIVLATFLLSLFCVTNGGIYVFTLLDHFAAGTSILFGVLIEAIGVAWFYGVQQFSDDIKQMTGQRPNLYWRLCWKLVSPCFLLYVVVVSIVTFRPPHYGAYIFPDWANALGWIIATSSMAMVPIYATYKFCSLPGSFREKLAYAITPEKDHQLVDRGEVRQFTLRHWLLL

Sequence of Monoamine transporters; serotonin & dopamine (Rattus norvegicus) (P23977 whole entry, looked up): as the sequence (P23977 whole entry) above
Sequence of Monoamine transporters; serotonin & dopamine (Rattus norvegicus) (P31652 whole entry, looked up): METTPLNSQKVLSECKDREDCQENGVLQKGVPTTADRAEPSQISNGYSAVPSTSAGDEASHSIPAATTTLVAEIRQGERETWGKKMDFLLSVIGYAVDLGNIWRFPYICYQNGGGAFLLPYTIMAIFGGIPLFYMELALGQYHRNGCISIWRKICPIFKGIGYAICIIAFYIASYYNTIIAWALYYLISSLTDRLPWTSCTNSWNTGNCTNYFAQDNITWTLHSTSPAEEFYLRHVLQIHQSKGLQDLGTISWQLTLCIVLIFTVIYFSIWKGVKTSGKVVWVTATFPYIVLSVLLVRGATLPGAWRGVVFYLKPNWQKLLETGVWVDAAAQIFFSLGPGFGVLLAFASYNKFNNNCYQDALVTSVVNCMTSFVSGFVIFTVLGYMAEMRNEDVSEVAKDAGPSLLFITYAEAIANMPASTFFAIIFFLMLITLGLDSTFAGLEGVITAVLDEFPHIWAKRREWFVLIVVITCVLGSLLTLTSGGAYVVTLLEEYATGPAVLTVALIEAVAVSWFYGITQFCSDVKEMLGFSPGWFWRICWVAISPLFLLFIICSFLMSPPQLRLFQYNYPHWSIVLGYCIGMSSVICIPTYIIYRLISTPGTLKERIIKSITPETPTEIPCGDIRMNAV
Sequence of Sodium-dependent serotonin transporter (P31652 whole entry): as the sequence (P31652 whole entry, looked up) above

Row | Compound | Selectivity [1] | IC50 [2] [nM] | IC50 [3] [nM]
1 | COc1ccc(C(OCCC2CCN(CCCc3ccccc3)CC2)c2ccc(OC)cc2)cc1 | 1.3 | 340 | 255
2 | Fc1ccc(C(OCC2CCN(CCc3ccccc3)CC2)c2ccc(F)cc2)cc1 | 17.5 | 237 | 13.5
3 | c1ccc(CCCN2CCC(CCOC(c3ccccc3)c3ccccc3)CC2)cc1 | 20 | 232 | 12
4 | Fc1ccc(C(OCC2CCN(Cc3ccccc3)CC2)c2ccc(F)cc2)cc1 | 6 | 761 | 126
5 | c1ccc(CN2CCC(COC(c3ccccc3)c3ccccc3)CC2)cc1 | 0.7 | 544 | 702
6 | c1ccc(CN2CCC(CCOC(c3ccccc3)c3ccccc3)CC2)cc1 | 49 | 743 | 15.2
7 | c1ccc(CCCN2CCC(COC(c3ccccc3)c3ccccc3)CC2)cc1 | 4 | 58 | 14.5
8 | Clc1ccc(C(OCCC2CCN(CCCc3ccccc3)CC2)c2ccc(Cl)cc2)cc1 | 3.5 | 224 | 65
9 | Brc1ccc(C(OCCC2CCN(CCc3ccccc3)CC2)c2ccc(Br)cc2)cc1 | 1.6 | 638 | 382
10 | Brc1ccc(C(OCCC2CCN(CCCc3ccccc3)CC2)c2ccc(Br)cc2)cc1 | 5.2 | 835 | 159
11 | Fc1ccc(C(OCCC2CCN(CCCc3ccccc3)CC2)c2ccc(F)cc2)cc1 | 3.3 | 55 | 16.7
12 | Fc1ccc(C(OCCC2CCN(CCc3ccccc3)CC2)c2ccc(F)cc2)cc1 |  | 31.9 | 
13 | c1ccc(CCN2CCC(CCOC(c3ccccc3)c3ccccc3)CC2)cc1 |  | 102 | 
14 | c1ccc(CCN2CCC(COC(c3ccccc3)c3ccccc3)CC2)cc1 | 4.2 | 456 | 108
15 | Fc1ccc(C(OCCC2CCN(Cc3ccccc3)CC2)c2ccc(F)cc2)cc1 | 20 | 198 | 9.7
16 | Cc1ccc(C(OCCC2CCN(CCc3ccccc3)CC2)c2ccc(C)cc2)cc1 | 2.8 | 888 | 311
17 | Clc1ccc(C(OCCC2CCN(CCc3ccccc3)CC2)c2ccc(Cl)cc2)cc1 | 3.6 | 414 | 115
18 | Fc1ccc(C(OCC2CCN(CCCc3ccccc3)CC2)c2ccc(F)cc2)cc1 | 8.6 | 112 | 13
